Shown are actives, neighbours in structure and some others; about 2.4% of the full set was active somewhere.
GSTO1 inh = blocks human GSTO1 in RBBP9 counter-screen; P78417; recombinant GSTO1, activity-based probe fluorescence polarization; inhibition, % at 5.96 µM; hit rate 1.1% among 300,000;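 active = inhibition above the campaign mean inhibition plus 3 SD, cut at about 35% in these data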
Target sequence (P78417 whole entry, looked up): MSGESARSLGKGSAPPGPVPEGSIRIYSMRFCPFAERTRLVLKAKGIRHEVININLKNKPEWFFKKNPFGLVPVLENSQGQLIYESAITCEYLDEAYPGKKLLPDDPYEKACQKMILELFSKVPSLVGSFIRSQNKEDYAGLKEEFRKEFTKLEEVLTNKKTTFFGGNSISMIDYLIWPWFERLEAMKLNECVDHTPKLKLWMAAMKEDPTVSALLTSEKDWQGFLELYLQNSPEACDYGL
TDP2 absorb = TDP2 (human) inhibition, absorbance primary screen | O95551 | recombinant TDP2, T5PNP hydrolysis, p-nitrophenol absorbance 415 nm | inhibition, % at 12.8 µM | hit rate 0.34% among 370,000 | AID 720702;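 active = inhibition above the mean of all tested compounds plus 3 SD, set per campaign, cut at about 25% in these data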
Target sequence (O95551 whole entry, looked up): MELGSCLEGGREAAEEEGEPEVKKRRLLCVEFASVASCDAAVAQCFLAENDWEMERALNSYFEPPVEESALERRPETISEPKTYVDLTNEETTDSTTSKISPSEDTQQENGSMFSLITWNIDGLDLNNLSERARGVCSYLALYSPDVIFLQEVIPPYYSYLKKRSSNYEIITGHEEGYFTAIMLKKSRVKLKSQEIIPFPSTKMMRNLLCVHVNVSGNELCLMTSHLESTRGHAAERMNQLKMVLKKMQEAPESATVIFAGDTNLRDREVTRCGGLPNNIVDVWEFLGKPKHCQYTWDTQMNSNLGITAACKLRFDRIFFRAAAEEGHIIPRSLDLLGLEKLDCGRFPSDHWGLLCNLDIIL
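System: recombinant human TDP2 / Amount: 120 nM TDP2 per well / Also added: 5 mM T5PNP chromogenic substrate / Doses: 12.8 µM single point, 1% DMSO / Incubation: 2 h at 37 °C / Detection: p-Nitrophenol epi absorbance / Evaluation: % inhibition relative to enzyme-containing and enzyme-free wells / Repeats: singlicate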
Apaf1 inhib = inhibitors of human Apaf-1 apoptosome; hit rate 0.71% among 330,000; inhibition, % at 20 µM; reconstituted apoptosome caspase-3 activity, DEVD-Rh110 fluorescence; active = inhibition of at least 40% at 20 µM
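Material: reconstituted apoptosome with Apaf-1, cytochrome c, caspase-9, procaspase-3, dATP / Buffer or medium: pH 7.5 Hepes buffer with CHAPS, BSA, DTT / Also added: cytochrome c with DEVD-Rh110 / Schedule: compound with Apaf-1, dATP, procaspase-3 30 min, then 50 min reaction, room temperature / Technique: rhodamine 110 fluorescence at Ex 480/Em 540 nm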
PAD4 FP inh = inhibitors of human PAD4. Q9UM07. AID 485272. hit rate 0.41% among 330,000. recombinant PAD4, RCA probe fluorescence polarization. inhibition, % at 6.36 µM;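 active = percent inhibition above a cutoff equal to the mean of all tested compounds plus 3 SD, cut at about 15% in these data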
SIAE primary = inhibitors of human sialic acid acetylesterase SIAE | inhibition, % at 9.66 µM | SIAE FP-Rh probe binding, fluorescence polarization | AID 1053197 | Q9HAT2 | hit rate 0.69% among 370,000;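 active = inhibition above a cutoff: mean of compounds within the control limits plus 3 SD of those, cut at about 17% in these data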
TCR-CD3 inh = human TCR-CD3 binding inhibition; inhibition, % at 9.4 µM; hit rate 0.37% among 360,000; TAMRA-labeled TCR probe fluorescence, biochemical;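 note: recombinant mutant TCR 2C K166C tagged with TAMRA read by polarization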
BSA probe FL = BSA probe counter-screen for TCR-CD3 inhibitors; shares compounds with TCR-CD3 inh; TAMRA-labeled BSA probe fluorescence counterscreen; inhibition, % at 9.4 µM; hit rate 10% among 1,200; AID 652035; in the data active = inhibition above about 23%
TCR-CD3 inh conf = TCR-CD3 interaction inhibition, confirmation; inhibition, % at 9.4 µM; hit rate 48% among 1,200; shares compounds with TCR-CD3 inh; TAMRA-labeled TCR probe fluorescence binding assay
Hits are given with their value; . = inactive; / = no result shown. Cut-off read from the data, not from the text of the source, unless noted: active = inhibition above about 19%; inactive = the rest.

SMILES | GSTO1 inh | TDP2 absorb | Apaf1 inhib | PAD4 FP inh | SIAE primary | TCR-CD3 inh | BSA probe FL | TCR-CD3 inh conf
CC12CCC(C(=O)N(CSC(=S)N/N=C\c3ccccc3O)C1=O)C2(C)C (stereo not given) | . | . | . | . | . | 32 | . | 20
Cc1ccc(S(=O)(=O)Nc2nc(C)c(NC(=O)OCCCl)s2)cc1 | . | . | . | . | . | . | / | /
O=C(COc1ccc(Br)cc1)NNC(=O)c1ccc(-n2cncn2)c([N+](=O)[O-])c1 | / | . | . | . | . | . | / | /
COc1ccc(/C=C2\CC3(OC(=O)C4CCCCC4)CCCN2C3)cc1 (stereo not given) | / | . | / | / | . | / | / | /
COc1ccc(S(=O)(=O)N(C)C[C@H]2Oc3ccc(NC(=O)Nc4ccc(C(F)(F)F)cc4)cc3C(=O)N([C@H](C)CO)C[C@@H]2C)cc1 | / | . | . | . | . | 34 | 24 | 47
Cc1cccc(C(=O)NNC(=O)c2c(-c3ccccc3Cl)noc2C)c1O | . | . | . | . | . | 29 | . | .
COC(=O)C1CCN(C(=O)c2cc(-c3ccco3)nc3ccccc23)CC1 | / | . | . | . | . | 27 | . | 31
CCOC(=O)N1CCN(Cc2nnc(-c3ccccc3C)o2)CC1 | . | . | . | . | . | . | / | /
C=CCN=c1scc(-c2ccco2)n1/N=C/c1ccc(O)c(O)c1O | . | . | . | . | . | 21.3 | . | .
O=C(O)/C=C\c1cc2c(cc1[N+](=O)[O-])OCO2 | . | . | . | . | . | . | / | /
Fc1cccc(NC(=S)Nc2cccnc2)c1 | . | . | . | . | . | . | / | /
C[C@@H]1CN([C@H](C)CO)C(=O)c2cc(NC(=O)Nc3ccc(C(F)(F)F)cc3)ccc2O[C@H]1CN(C)S(=O)(=O)c1ccccc1 | / | . | . | . | . | 30 | . | .
CCCCN1C(=O)/C(=C/C=C2\SCCN2C)SC1=S | / | . | . | / | . | . | / | /
COc1ccc(CN2C(=O)CCC2(C)c2nnnn2-c2ccc3c(c2)OCCO3)cc1OC (stereo not given) | / | . | / | / | . | . | / | /
CN1CCN(C(=O)c2cc3c(c(-c4cccc(-c5cccnc5)c4)n2)[C@@H](CCO)N(C(=O)CC2CC2)C3)CC1 | / | . | / | / | . | 25.1 | . | .
COc1cccc(OC)c1C(=O)NC(=S)Nc1cc(-c2nc3ccccc3[nH]2)ccc1Cl | . | . | . | . | . | 60.0 | . | .
CS(=O)(=O)N1CCN(c2ccc(NC(=S)NC(=O)c3cccs3)cc2)CC1 | . | . | . | . | . | . | / | /
C/C(=N\NC(=S)NCC(C)(C)C)c1cc(F)cc(F)c1O | . | . | . | . | . | 27 | . | .
COc1ccc2cc(CCNC(=O)CCc3ccccc3)c(=O)[nH]c2c1 | . | . | . | . | . | . | / | /
Nc1ncnc2c1ncn2[C@@H]1O[C@H](CNCc2ccccc2)[C@@H](O)[C@H]1O | / | / | . | . | / | / | / | /
O=C(NCCN1CCCCC1)c1ccc(/C=N/O)nc1 | . | . | . | . | . | . | / | /
COc1ccc(C2=CC3=C(Br)C(=O)C(C)(OC(=O)c4ccc(Cl)nc4)C(=O)C3=CO2)cc1 (stereo not given) | . | / | . | . | / | / | / | /
CC(=O)c1ccc(NC(=O)COC(=O)c2c3c(nc4ccccc24)/C(=C\c2cccs2)CCC3)cc1 | . | . | . | . | . | 64.7 | . | 39.6
Cn1c(=O)c(-c2cc(=O)[nH][nH]2)c(O)c2ccccc21 | . | . | . | . | . | 19 | . | .
C/C(CCN1CCc2nc(-c3ccccc3)c(-c3ccccc3)cc2C1)=N\O[C@H](C)c1cn([C@H](CO)Cc2ccccc2)nn1 | . | / | . | . | / | / | / | /
SMILES | GSTO1 inh | TDP2 absorb | Apaf1 inhib | PAD4 FP inh | SIAE primary | TCR-CD3 inh | BSA probe FL | TCR-CD3 inh conf
C=CCNC(=S)NNC(=O)c1cccn(Cc2ccc(Cl)cc2)c1=O | . | . | . | . | . | 36 | . | .
Cc1ccsc1C(=O)N1CCCC(CCC(=O)NCc2ccc(F)c(F)c2)C1 (stereo not given) | . | . | . | . | . | . | / | /
Cc1ccc(NC(=O)CNC(=O)c2sc3ccccc3c2Cl)nc1 | . | . | . | . | . | . | / | /
O=C(O)c1ccccc1N/N=C/C1=C(N2CCOCC2)C(=C\c2ccccc2)/CC1 | . | . | . | . | . | 20 | . | .
CCOC(=O)C1(C)CCN1C(=O)c1cccc(OC)c1 (stereo not given) | / | . | / | / | . | . | / | /
CCCSc1nc2sc3c(c2c(=O)[nH]1)CCN(Cc1ccccc1)C3 | . | / | . | . | / | / | / | /
COc1ccc(NC(=O)CCCNC(=O)Cn2cnc3sc(C)c(C)c3c2=O)c(OC)c1 | . | . | . | . | . | 72 | . | .
Cc1ccc(C(=O)COC(=O)CNC(=O)c2ccc(Br)o2)cc1[N+](=O)[O-] | . | . | . | . | . | . | / | /
COc1cccc(NC(=O)CN(C)C(=O)/C=C/c2cn(-c3ccccc3)nc2-c2ccc(C)cc2)c1 | . | . | . | . | . | 36.1 | 32.3 | 62.9
Cc1nn(-c2ccccc2)c(Cl)c1C(=O)NCC(C)c1ccccc1 (stereo not given) | . | . | . | . | . | 130.3 | . | .
CN1CCc2nc(SCC(=O)Nc3ccc(OC(F)(F)F)cc3)c(C#N)c(-c3cccs3)c2C1 | . | . | . | . | . | . | / | /
Cc1cccc(C)c1NC(=O)CSc1nnc(NC(=O)c2ccccc2C(=O)O)s1 | . | . | . | . | . | . | / | /
O=C(COC(=O)c1cc(-c2cccs2)nn1-c1ccccc1)Nc1cccc([N+](=O)[O-])c1 | . | . | . | . | . | 26 | . | .
CCOC(=O)c1c(CN2CCCCC2)n(C)c2cc(Br)c(OC)cc12 | . | . | . | . | . | . | / | /
CCCCn1nnnc1SCC(=O)N1CCCC1 | . | . | . | . | . | 21 | . | .
COc1ccc(NC(=O)N(C)C[C@@H]2OCc3cn(nn3)CCCC(=O)N([C@H](C)CO)C[C@H]2C)cc1 | / | . | / | / | . | 32 | . | .
O=S(=O)(N=C1C=CC(=NS(=O)(=O)c2ccccc2)c2ccccc21)c1ccccc1 | / | . | / | / | . | . | / | /
C=CCNC(=S)NNC(=O)c1cccn(Cc2cccc(Cl)c2)c1=O | . | . | . | . | . | 27 | . | 25
COc1ccc(OC)c(NC(=O)c2cc3c(Cl)nc4ccccc4c3s2)c1 | . | . | . | . | . | . | / | /
COc1ccc(C(=O)NCC(c2ccc3c(c2)OCO3)N2CCN(c3ccc(OC)cc3)CC2)cc1 (stereo not given) | . | . | . | . | . | 23.6 | . | .
CCOC(=O)c1cn(-c2ccccc2)nc1-c1ccncc1 | . | . | . | . | . | . | / | /
O=c1c(CO)cc(CO)cc(CO)c1O | . | . | . | . | . | 30.7 | . | 22.4
CN(CCC#N)c1ccc(/C=C(\C#N)c2ccccn2)cc1 | . | . | . | . | . | 80.9 | . | .
CCOC(=O)c1ccc(CC(=O)c2ccc(O)c(O)c2O)o1 | / | . | . | / | . | 21 | . | 21
O=C(CN1C(=O)NC2(CCOc3ccccc32)C1=O)c1ccc(F)cc1 (stereo not given) | . | . | . | . | . | 19 | . | .
CCCCCC(=O)Nc1ccc2ccccc2c1 | . | . | . | . | . | . | / | /

Screening data from PubChem.
